Screening results as filed in PubChem.
Compounds with a hit are over-represented: about 1.9% of the library has one in this group of screens.
PLCb3 inh: blocks human PLC-beta3 enzyme activity. Purified PLC-beta3, fluorogenic substrate, fluorescence. inhibition, % at 12.2 µM. hit rate 0.18% among 370,000; in the data active = inhibition above about 11%;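 note: 0% = median of compound wells on plate and 100% = full blocker control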
Target sequence (Q01970 whole entry, looked up): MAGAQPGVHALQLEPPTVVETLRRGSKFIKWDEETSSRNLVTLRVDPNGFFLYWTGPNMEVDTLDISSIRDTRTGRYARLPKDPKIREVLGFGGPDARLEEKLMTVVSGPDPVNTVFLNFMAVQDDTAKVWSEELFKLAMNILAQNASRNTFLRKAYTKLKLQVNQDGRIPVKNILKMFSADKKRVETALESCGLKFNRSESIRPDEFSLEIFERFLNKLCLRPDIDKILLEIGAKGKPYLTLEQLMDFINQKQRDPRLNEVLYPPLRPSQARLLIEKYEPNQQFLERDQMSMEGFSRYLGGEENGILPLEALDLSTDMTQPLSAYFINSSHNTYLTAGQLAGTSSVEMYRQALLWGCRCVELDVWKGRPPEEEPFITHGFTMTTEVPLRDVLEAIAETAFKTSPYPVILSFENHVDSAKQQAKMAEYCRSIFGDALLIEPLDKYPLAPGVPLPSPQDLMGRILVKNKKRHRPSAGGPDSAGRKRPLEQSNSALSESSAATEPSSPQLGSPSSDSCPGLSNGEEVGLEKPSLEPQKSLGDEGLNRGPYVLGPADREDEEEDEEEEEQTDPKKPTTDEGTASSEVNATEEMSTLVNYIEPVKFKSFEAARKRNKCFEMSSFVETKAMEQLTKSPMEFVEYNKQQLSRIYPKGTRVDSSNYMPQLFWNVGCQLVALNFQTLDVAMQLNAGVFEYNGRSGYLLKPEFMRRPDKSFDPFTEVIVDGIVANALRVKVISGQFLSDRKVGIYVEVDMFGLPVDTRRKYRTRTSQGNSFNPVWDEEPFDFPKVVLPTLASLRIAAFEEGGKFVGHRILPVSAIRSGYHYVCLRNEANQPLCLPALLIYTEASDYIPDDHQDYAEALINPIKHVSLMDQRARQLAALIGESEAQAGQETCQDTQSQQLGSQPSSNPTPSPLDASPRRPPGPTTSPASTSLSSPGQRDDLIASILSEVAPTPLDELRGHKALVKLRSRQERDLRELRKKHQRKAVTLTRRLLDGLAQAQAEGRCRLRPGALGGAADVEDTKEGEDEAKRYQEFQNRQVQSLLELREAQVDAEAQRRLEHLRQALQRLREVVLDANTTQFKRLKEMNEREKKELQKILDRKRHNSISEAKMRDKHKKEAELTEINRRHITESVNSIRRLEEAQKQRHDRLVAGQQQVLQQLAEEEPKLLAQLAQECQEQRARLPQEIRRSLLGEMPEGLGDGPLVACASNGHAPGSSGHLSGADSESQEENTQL
Tb MetRS inh: blocks T. brucei methionyl-tRNA synthetase activity | AID 624268 | purified T. brucei MetRS, ATP depletion, Kinase-Glo luminescence | hit rate 0.4% among 360,000 | inhibition, % at 11.9 µM;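 active = inhibition above a per-plate cutoff of the control wells' mean inhibition plus 3 SD, cut at about 5.5% in these data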;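 note: 0% = DMSO wells median and 100% = median of wells with control inhibitor compound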
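Measured by: Kinase-Glo luciferase luminescence reporting remaining unconsumed ATP. Material: purified T. brucei MetRS enzyme. Doses: 11.9 µM compound single dose, 0.9% DMSO. Medium: HEPES buffer containing pyrophosphatase, BSA, spermine, DTT. Times: 15 min preincubation, 2 h reaction, all 25 °C. Reagent: methionine, ATP and bulk E. coli tRNA.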
sPLA2-III inh: Inhibits HGIII-sPLA2 liposome hydrolysis, primary screen; Q9NZ20; QFRET BODIPY PC-A2 liposome hydrolysis, fluorescence; inhibition, % at 12.2 µM; hit rate 0.56% among 370,000; AID 743126;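 active = inhibition above mean plus 3 SD of compounds lying within the high and low control bounds, cut at about 19% in these data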;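 note: 0% = median of test compound wells and 100% = no enzyme DMSO wells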
PLCg1 inh: inhibitors of human phospholipase C gamma1. P19174. purified PLC-gamma1, fluorogenic substrate, fluorescence. inhibition, % at 12.2 µM. hit rate 0.84% among 370,000. AID 720700
PLCgamma1 ctr: counter-screen for PLC-beta3 inhibitors: inhibitors of human PLC-gamma1. shares compounds with PLCg1 inh. purified PLC-gamma1, fluorogenic substrate, fluorescence. inhibition, % at 12.3 µM. hit rate 3.1% among 3,300. AID 743258
PLCbeta3 conf: confirmation of human PLC-beta3 inhibitors; shares compounds with PLCg1 inh; hit rate 1% among 3,300; purified PLC-beta3, fluorogenic substrate fluorescence; AID 743261; inhibition, % at 12.3 µM; in the data active = inhibition above about 11%
* marks the source's active call; other numbers are inactive results. Cut-off read from the data, not from the text of the source, unless noted: active = inhibition above about 9.5%; inactive = the rest.

COc1ccc(C2C(C(=O)N3CCN(C=O)CC3)CC(=O)N2c2ccc(OC)cc2)cc1 (stereo not given) was read as PLCb3 inh 1, sPLA2-III inh 6 and PLCg1 inh -2.
For CCCCCCOc1ccc(/C(N)=N/O)cc1 the results were PLCb3 inh 6, Tb MetRS inh 0, sPLA2-III inh -21, PLCg1 inh 12*, PLCgamma1 ctr -8 and PLCbeta3 conf -1.
Screening CC(=O)c1c(C)[nH]c(C(=O)OCC(=O)NCCc2ccc(Cl)cc2)c1C returned PLCb3 inh 2, Tb MetRS inh 0, sPLA2-III inh -10, PLCg1 inh 11*, PLCgamma1 ctr 3 and PLCbeta3 conf -2.
For O=C(O)c1ccccc1C(=O)Nc1cccc([N+](=O)[O-])c1 the results were PLCb3 inh -6, Tb MetRS inh -1, sPLA2-III inh 4 and PLCg1 inh -1.
COc1ccc(N2CC(C(=O)Nc3cccc(C)n3)CC2=O)cc1 (stereo not given) was read as PLCb3 inh 1, Tb MetRS inh 0, sPLA2-III inh 2, PLCg1 inh 10*, PLCgamma1 ctr -5 and PLCbeta3 conf -2.
`COc1cccc(-c2nnn(CC(=O)NC3CCCC3)n2)c1OC` gave PLCb3 inh 3, Tb MetRS inh -1, sPLA2-III inh 2 and PLCg1 inh 0.
O=C(COC(=O)/C=C/c1ccccc1[N+](=O)[O-])Nc1ccc(OC(F)F)cc1 was read as PLCb3 inh 1, Tb MetRS inh 0, sPLA2-III inh 2, PLCg1 inh 11*, PLCgamma1 ctr -5 and PLCbeta3 conf -3.
Cc1cc(C(=O)O)c(CCCN)s1 was read as PLCb3 inh 12*, Tb MetRS inh 0, sPLA2-III inh 9, PLCg1 inh 6, PLCgamma1 ctr -2 and PLCbeta3 conf 1.
Screening O=C(c1ccc([N+](=O)[O-])o1)N1CCN(c2nc3c(F)cc(F)cc3s2)CC1 returned PLCb3 inh 1, Tb MetRS inh 0, sPLA2-III inh 4, PLCg1 inh 15*, PLCgamma1 ctr -2 and PLCbeta3 conf 1.
`CN1/C(=C\C(=O)Nc2ccc(Br)cc2)C(C)(C)c2ccccc21` gave PLCb3 inh -4, Tb MetRS inh -1, sPLA2-III inh 15 and PLCg1 inh -5.
Screening CCOC(=O)c1ncn2c1C(=O)OC2(C)C returned PLCb3 inh 6, Tb MetRS inh -1, sPLA2-III inh -3, PLCg1 inh 15*, PLCgamma1 ctr -1 and PLCbeta3 conf 2.
Screening FC(F)(F)c1ccccc1NC(=S)Nc1ccccc1 returned PLCb3 inh -5, Tb MetRS inh -1, sPLA2-III inh 16, PLCg1 inh 11*, PLCgamma1 ctr -3 and PLCbeta3 conf -2.
CCOc1ccc(Cc2nc(C)c(CC(=O)N3CCOCC3)c(=O)[nH]2)cc1 was read as PLCb3 inh 3, Tb MetRS inh 0, sPLA2-III inh 5, PLCg1 inh 11*, PLCgamma1 ctr -5 and PLCbeta3 conf -3.
`CCC(=O)Nc1nnc(C)s1` gave PLCb3 inh 6, Tb MetRS inh -1, sPLA2-III inh 1, PLCg1 inh 10*, PLCgamma1 ctr -3 and PLCbeta3 conf 0.
`Cc1nc2c3cc(F)ccc3n(CCN3CCCCC3)c2s1` gave PLCb3 inh -10, Tb MetRS inh 0, sPLA2-III inh 9, PLCg1 inh 9.7*, PLCgamma1 ctr -6 and PLCbeta3 conf 0.
For COc1ccc(C(=O)NCC2CCN(C(=O)C(=O)c3cccs3)CC2)cc1 the results were PLCb3 inh 0, sPLA2-III inh 15 and PLCg1 inh 1.
CN[C@H]1C[C@H]2c3[nH]c4cccc(-c5ccccc5)c4c3CCN2C[C@H]1[C@H](C)O was read as PLCb3 inh -217, sPLA2-III inh -5 and PLCg1 inh -194.
For CCCCCCCCCCOC(=O)Cn1c(COc2ccccc2)[n+](C)c2ccccc21 the results were PLCb3 inh 0, Tb MetRS inh 0, sPLA2-III inh -158, PLCg1 inh 9.5*, PLCgamma1 ctr -5 and PLCbeta3 conf -5.
For COc1ccccc1NC(C)=O the results were PLCb3 inh 5, Tb MetRS inh 1, sPLA2-III inh 0 and PLCg1 inh 1.
Screening COC(=O)C1CN(CCO)CCS(=O)(=O)N1Cc1cn(Cc2cccc(Cl)c2)nn1 (stereo not given) returned PLCb3 inh 5, sPLA2-III inh 6 and PLCg1 inh 0.
For Cc1ccc(C2=CCN(C)C(=O)N2c2ccc([N+](=O)[O-])cc2)cc1 the results were PLCb3 inh -2, sPLA2-III inh 0 and PLCg1 inh 3.
For CSc1cc(SC)ncn1 the results were PLCb3 inh 12*, Tb MetRS inh 0, sPLA2-III inh 0, PLCg1 inh 5, PLCgamma1 ctr -6 and PLCbeta3 conf -1.
`Cc1cc(NS(=O)(=O)c2ccc(NC(=O)C(c3ccccc3)c3ccccc3)cc2)no1` gave PLCb3 inh 1, Tb MetRS inh 0, sPLA2-III inh -75 and PLCg1 inh 7.
`CN(C(=O)[C@@H](Cc1ccccc1)NC(=O)[C@H]1O[C@@H](n2cnc3c(=O)[nH]c(N)nc32)[C@H](O)[C@@H]1O)C1CCCCC1` gave PLCb3 inh -2, sPLA2-III inh -1 and PLCg1 inh 0.
For O=C(NCc1cccc(C(F)(F)F)c1)C1CC2Cn3c(nc4ccccc43)C2N1Cc1ccccc1 (stereo not given) the results were PLCb3 inh 12*, Tb MetRS inh 0, sPLA2-III inh -1, PLCg1 inh 6, PLCgamma1 ctr -5 and PLCbeta3 conf -1.
CCOC(=O)c1cnn(-c2nc(C)cc(C)n2)c1N was read as PLCb3 inh 5, Tb MetRS inh 0, sPLA2-III inh 10, PLCg1 inh 10*, PLCgamma1 ctr -2 and PLCbeta3 conf -1.
`CC[C@H]1OC(=O)[C@H](C)[C@@H](O[C@H]2C[C@@](C)(OC)[C@@H](O)[C@H](C)O2)C(C)[C@@H](O[C@@H]2O[C@H](C)C[C@H](N(C)C)[C@H]2O)[C@](C)(O)C[C@@H](C)CN(C)[C@H](C)[C@@H](O)[C@]1(C)O` (stereo not given in full) gave PLCb3 inh -2, sPLA2-III inh 16 and PLCg1 inh 0.
O=S1(=O)CCN(Cc2ccc(Cl)cc2)CC1 was read as PLCb3 inh 10, Tb MetRS inh -1, sPLA2-III inh 9, PLCg1 inh 14*, PLCgamma1 ctr -8 and PLCbeta3 conf -3.
Screening Cc1cc(F)cc(-c2cc(C(=O)NCc3cccc(Cl)c3)[nH]n2)c1 returned PLCb3 inh 2, Tb MetRS inh 0, sPLA2-III inh -7, PLCg1 inh 10*, PLCgamma1 ctr -5 and PLCbeta3 conf -6.
